From ChEMBL document CHEMBL3862017, “Synthesis and evaluation of the structural elements in alkylated tetrahydroisoquinolines for binding to CNS receptors” (Bioorg Med Chem, 2016) come the findings set out here.

One data set deals with T1, D(4) dopamine receptor (Rattus norvegicus, UniProt P30729).
T1 sequence (P30729 whole entry): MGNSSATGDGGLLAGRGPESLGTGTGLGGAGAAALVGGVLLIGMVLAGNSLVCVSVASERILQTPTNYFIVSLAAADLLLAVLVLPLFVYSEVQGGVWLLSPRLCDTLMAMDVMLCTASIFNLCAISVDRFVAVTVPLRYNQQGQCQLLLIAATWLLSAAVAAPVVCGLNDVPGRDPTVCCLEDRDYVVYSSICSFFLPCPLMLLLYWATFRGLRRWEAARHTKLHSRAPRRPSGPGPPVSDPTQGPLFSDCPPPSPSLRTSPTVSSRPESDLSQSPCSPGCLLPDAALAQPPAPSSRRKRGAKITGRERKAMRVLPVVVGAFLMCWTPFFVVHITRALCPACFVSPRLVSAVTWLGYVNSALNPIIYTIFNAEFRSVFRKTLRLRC

Another data set addresses Histamine H1 receptor (Homo sapiens, UniProt P35367). In words: Displacement of [3H]-pyrilamine from human histamine H1 receptor by liquid scintillation counting method. The method, boiled down:
(§1)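 Binding assays run by the NIMH Psychoactive Drug Screening Program (PDSP) using its previously reported methods and radioligands. Affinity is given as Ki.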

Data set [1] has as its target T2, 5-hydroxytryptamine receptor 1A (Homo sapiens) (UniProt P08908).
T2 sequence (whole entry): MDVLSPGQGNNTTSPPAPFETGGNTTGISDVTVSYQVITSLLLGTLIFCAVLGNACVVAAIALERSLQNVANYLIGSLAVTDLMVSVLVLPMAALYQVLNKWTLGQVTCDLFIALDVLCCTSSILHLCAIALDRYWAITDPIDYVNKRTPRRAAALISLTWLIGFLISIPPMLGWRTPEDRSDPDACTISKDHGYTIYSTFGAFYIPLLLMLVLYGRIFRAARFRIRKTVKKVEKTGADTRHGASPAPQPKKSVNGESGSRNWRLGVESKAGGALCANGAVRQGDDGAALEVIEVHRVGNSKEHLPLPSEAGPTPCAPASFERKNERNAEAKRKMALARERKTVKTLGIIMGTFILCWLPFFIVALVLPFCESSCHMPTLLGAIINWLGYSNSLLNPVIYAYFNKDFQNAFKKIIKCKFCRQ
Briefly: Displacement of [3H]-8-OH-DPAT from human 5-HT1A receptor by liquid scintillation counting method. The settings on record: concentration not given here. In short, it runs like this: as §1
On the technique in general: In a radioligand displacement assay an active substance lowers the binding of a labelled ligand.

Data set [2] addresses D(2) dopamine receptor (Homo sapiens) (UniProt P14416). In words: Displacement of [3H]-N-methylspiperone from human dopamine D2 receptor by liquid scintillation counting method. The following applies: concentration not given here. Also on record: concentration or dose not given beside the values. In short, it runs like this: as §1
The target of data set [3] is 5-hydroxytryptamine receptor 2A (Homo sapiens, UniProt P28223). Briefly: Displacement of [3H]-ketanserin from human 5-HT2A receptor by liquid scintillation counting method. The following applies: for inhibition: concentration not given here. The method, boiled down: as §1
Chain of 5-hydroxytryptamine receptor 2A (P28223 whole entry): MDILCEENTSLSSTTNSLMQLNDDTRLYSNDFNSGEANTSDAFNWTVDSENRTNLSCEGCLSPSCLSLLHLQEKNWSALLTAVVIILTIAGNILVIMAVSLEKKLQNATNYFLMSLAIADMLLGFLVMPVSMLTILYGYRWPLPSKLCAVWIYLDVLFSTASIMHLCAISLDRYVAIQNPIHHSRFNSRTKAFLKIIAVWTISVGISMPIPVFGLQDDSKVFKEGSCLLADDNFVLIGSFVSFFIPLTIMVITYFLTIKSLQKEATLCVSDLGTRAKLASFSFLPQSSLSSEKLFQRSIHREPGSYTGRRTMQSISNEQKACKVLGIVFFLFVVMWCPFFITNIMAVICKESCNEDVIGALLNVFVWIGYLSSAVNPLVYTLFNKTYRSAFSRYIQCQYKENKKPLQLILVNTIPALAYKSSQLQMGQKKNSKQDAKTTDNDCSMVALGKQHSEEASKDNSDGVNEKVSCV
Data set [4] has as its target 5-hydroxytryptamine receptor 2B (Homo sapiens, UniProt P41595). In words: Displacement of [3H]-LSD from human 5-HT2B receptor by liquid scintillation counting method. The method, boiled down:
as §1

For data set [5], the target named is T3, 5-hydroxytryptamine receptor 2C (Homo sapiens, UniProt P28335).
T3 sequence (P28335 whole entry): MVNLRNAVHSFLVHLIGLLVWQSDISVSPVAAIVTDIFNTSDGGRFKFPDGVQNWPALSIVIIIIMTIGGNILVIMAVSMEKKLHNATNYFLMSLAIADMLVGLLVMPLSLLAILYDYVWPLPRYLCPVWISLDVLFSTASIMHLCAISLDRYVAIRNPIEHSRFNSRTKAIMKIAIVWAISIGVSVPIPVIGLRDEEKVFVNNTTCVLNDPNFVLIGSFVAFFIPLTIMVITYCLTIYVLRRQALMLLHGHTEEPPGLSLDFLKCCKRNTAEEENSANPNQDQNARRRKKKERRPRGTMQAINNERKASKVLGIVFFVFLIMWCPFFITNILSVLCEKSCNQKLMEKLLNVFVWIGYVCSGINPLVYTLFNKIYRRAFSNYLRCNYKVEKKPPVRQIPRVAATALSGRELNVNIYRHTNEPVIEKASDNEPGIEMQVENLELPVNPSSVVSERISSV
In words: Displacement of [3H]-mesulergine from human 5-HT2C receptor by liquid scintillation counting method. The following applies: for inhibition (INH): human. The method, boiled down: as §1

In data set [6] the target is 5-hydroxytryptamine receptor 7 (Homo sapiens) (UniProt P34969). Briefly: Displacement of [3H]-LSD from human 5-HT7 receptor by liquid scintillation counting method. The following applies: concentration not given here. The method, boiled down:
as §1

Data set [7] has as its target D(3) dopamine receptor (Homo sapiens) (UniProt P35462). Briefly: Displacement of [3H]-N-methylspiperone from human dopamine D3 receptor by liquid scintillation counting method. The settings on record: concentration not given here. The method, boiled down:
as §1

Chain of D(2) dopamine receptor (Homo sapiens) (P14416 whole entry): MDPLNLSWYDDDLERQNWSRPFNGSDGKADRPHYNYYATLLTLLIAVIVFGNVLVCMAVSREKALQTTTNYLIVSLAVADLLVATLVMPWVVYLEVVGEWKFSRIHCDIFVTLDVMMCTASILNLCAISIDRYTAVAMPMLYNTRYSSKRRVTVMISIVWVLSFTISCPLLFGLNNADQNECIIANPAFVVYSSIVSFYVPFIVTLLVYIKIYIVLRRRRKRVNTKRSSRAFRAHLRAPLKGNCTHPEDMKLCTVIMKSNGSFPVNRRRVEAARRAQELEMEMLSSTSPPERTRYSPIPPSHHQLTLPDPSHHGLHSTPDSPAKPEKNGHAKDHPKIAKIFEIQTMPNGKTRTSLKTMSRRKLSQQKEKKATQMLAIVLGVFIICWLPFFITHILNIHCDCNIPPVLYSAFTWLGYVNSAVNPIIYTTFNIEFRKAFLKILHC
Chain of 5-hydroxytryptamine receptor 2B (P41595 whole entry): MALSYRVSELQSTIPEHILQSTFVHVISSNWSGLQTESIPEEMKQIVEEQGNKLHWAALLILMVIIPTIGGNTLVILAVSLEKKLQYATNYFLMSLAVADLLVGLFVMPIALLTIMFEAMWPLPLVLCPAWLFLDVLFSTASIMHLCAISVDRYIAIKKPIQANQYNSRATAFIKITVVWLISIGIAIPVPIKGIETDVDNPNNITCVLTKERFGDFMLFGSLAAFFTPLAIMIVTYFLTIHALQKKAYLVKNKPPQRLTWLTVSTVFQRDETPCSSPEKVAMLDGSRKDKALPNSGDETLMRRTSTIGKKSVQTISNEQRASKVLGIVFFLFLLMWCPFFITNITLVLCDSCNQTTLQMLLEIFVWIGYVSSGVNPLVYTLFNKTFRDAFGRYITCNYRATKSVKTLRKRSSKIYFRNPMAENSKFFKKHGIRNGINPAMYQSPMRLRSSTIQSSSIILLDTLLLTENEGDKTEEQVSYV
Chain of Histamine H1 receptor (P35367 whole entry): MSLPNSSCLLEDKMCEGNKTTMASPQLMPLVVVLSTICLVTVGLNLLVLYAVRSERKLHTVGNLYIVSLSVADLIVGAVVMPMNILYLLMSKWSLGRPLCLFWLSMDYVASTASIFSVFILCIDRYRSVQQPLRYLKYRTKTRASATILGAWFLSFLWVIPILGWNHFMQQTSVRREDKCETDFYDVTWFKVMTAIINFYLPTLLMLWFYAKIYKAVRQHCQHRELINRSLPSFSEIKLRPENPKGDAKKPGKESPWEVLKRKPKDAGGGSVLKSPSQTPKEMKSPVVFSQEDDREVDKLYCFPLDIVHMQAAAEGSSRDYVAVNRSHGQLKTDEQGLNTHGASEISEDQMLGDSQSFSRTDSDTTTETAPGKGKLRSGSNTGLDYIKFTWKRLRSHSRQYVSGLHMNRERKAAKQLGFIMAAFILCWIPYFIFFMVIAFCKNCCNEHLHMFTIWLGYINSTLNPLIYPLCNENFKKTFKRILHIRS
Chain of 5-hydroxytryptamine receptor 7 (Homo sapiens) (P34969 whole entry): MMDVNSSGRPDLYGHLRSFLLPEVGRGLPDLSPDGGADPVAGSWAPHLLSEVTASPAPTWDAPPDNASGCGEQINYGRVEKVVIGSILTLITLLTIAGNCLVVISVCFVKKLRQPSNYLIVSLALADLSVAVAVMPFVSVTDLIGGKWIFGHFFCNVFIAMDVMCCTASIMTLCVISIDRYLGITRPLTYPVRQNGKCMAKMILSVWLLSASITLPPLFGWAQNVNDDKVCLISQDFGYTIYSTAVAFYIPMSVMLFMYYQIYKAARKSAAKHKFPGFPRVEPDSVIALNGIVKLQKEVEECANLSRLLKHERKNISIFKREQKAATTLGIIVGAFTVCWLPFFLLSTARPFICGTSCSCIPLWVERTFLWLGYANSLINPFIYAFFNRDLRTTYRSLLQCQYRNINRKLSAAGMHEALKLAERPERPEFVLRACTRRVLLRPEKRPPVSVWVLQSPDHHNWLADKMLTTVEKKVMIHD
Chain of D(3) dopamine receptor (Homo sapiens) (P35462 whole entry): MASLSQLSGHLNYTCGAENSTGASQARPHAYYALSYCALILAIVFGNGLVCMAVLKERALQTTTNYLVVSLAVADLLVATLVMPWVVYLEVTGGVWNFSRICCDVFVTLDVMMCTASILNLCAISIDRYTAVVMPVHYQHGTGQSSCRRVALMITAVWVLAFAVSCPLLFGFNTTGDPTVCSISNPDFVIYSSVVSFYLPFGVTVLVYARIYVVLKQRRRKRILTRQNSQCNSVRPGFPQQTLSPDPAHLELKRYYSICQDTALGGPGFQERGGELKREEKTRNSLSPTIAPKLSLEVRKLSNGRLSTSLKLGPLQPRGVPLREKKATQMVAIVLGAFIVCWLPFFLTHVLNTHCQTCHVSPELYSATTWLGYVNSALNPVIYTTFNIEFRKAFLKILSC

With `O=C(CCCN1CCc2ccccc2CC1)c1ccc(Cl)cc1`, the affinity on D(4) dopamine receptor corresponds to a Ki of 82 nM.

As to `O=C1Cc2cc(C(=O)CCCN3CCc4ccccc4C3)ccc2N1`, the Ki (commonly the dissociation constant of the complex between target and ligand, obtained from inhibition or displacement) at D(4) dopamine receptor was determined as 3340 nM. For the same molecule, the “inhibition (INH)” value on Histamine H1 receptor is below 50%.

For `O=C1c2ccccc2CC1CCN1CCc2ccccc2C1` (centres undefined), the affinity on D(4) dopamine receptor, expressed as Ki, was 1100 nM.

Turning to `C1=C(CCN2CCc3ccccc3C2)CCc2ccccc21`, the affinity on D(4) dopamine receptor corresponds to a Ki of 140 nM.

`Clc1ccc2sc(CCCCN3CCC4CCCCC4C3)nc2c1` (centres undefined) came in with a Ki at D(4) dopamine receptor of 37 nM.

For the molecule `Cl.Clc1ccc(C(=CCCN2CCc3ccccc3C2)c2ccc(Cl)cc2)cc1`, the inhibition in data set [1], in data set [2] and in [3] was below 50% in each case. Besides, in data set [4], the “inhibition (INH)” value is given as below 50%.

With `Clc1cccc2c1CN(CCCCc1nc3ccccc3s1)CC2`, the affinity on D(4) dopamine receptor corresponds to a Ki of 129 nM.

Turning to `c1ccc2c(c1)CCN(CCCc1nc3ccccc3s1)C2`, in data set [2], the inhibition – broadly, the change of the read-out against control, counted positive when it falls – is below 50%. The same molecule showed a Ki at D(4) dopamine receptor of 41 nM.

The molecule `C1=C(CCN2CCc3ccccc3C2)Cc2ccccc21` had an inhibition in [2] below 50%. Further, the “inhibition (INH)” value (in [5]; at Histamine H1 receptor) was below 50% throughout. On D(4) dopamine receptor, this molecule had a Ki of 194 nM.

For `O=C1c2ccc(F)cc2CC1CCN1CCc2ccccc2C1` (centres undefined), in data set [5], the “inhibition (INH)” value is below 50%. This molecule showed a Ki at D(4) dopamine receptor of 251 nM.

Consider `COc1cc2c(cc1OC)CN(CCCCc1nc3cc(Cl)ccc3s1)CC2`, for which the Ki at D(4) dopamine receptor is 272 nM.

With `CC1(C)CC(=O)N(CCCCN2CCc3ccccc3C2)C(=O)C1.Cl`, the inhibition in [1], in data set [6], in data set [2] and in [3] was below 50% each time. Also, the “inhibition (INH)” value (in [5]; at Histamine H1 receptor; in [4]) was below 50% in each case.

Molecule `CC1(C)CC(=O)N(CCCCN2Cc3ccccc3C2)C(=O)C1` came in with a Ki at D(4) dopamine receptor above 10000 nM.

On to `O=C1c2ccc(Cl)cc2CC1CCN1CCc2ccccc2C1` (centres undefined), for which the Ki at D(4) dopamine receptor is 50 nM.

Take `Cl.O=C(CCCN1CCCCc2ccccc21)c1ccc(Cl)cc1`: the inhibition in data set [1], in data set [6], in data set [2], in data set [7] and in data set [3] was below 50% in each case. Moreover, the “inhibition (INH)” value (in data set [5]; at Histamine H1 receptor; in data set [4]) was below 50% throughout.

As for `O=C(CCCN1CCCc2ccccc21)c1ccc(Cl)cc1`, the inhibition in data set [1], in data set [6], in data set [2], in data set [7] and in data set [3] was below 50% throughout. Moreover, the “inhibition (INH)” value (on Histamine H1 receptor; in data set [4]) was below 50% throughout.

Consider `Cl.Cl.c1ccc2c(c1)CCN(CCCc1nc3ccccc3[nH]1)C2`, for which the Ki was above 10000 nM in data set [5], 127 nM at D(4) dopamine receptor and above 10000 nM in data set [3]. Also, the “inhibition (INH)” value in data set [4] is given as below 50%.

`O=C(CCCN1CCCc2ccccc2C1)c1ccc(Cl)cc1` registered a Ki on D(4) dopamine receptor of 442 nM.
